Data reported in ChEMBL document CHEMBL1140964, “1,8-Naphthyridines VII. New substituted 5-amino[1,2,4]triazolo[4,3-a][1,8]naphthyridine-6-carboxamides and their isosteric analogues, exhibiting notable anti-inflammatory and/or analgesic activities, but no acute gastrolesivity” (Eur J Med Chem, 2008).

Columns and labels:
Mus musculus [1] = experiment: Antinociceptive activity in Swiss mouse assessed as inhibition of acetic acid-induced writhing response at 100 mg/kg, po dose administered 1 hr before acetic acid challenge measured for 30 mins; assay type: functional
Procedure, shortened: (§1)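 Swiss mice (25–35 g, either sex), fasted overnight, received compound orally in 0.5% methylcellulose or vehicle, with 8–10 per group. Testing started at 100 mg/kg with successive twofold dose reductions. Writhes were counted for 30 min after acetic acid injection. Percent inhibition of the writhing response was calculated versus vehicle controls (Student's t-test).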

Mus musculus [2] = experiment: Antinociceptive activity in Swiss mouse assessed as inhibition of acetic acid-induced writhing response at 50 mg/kg, po dose administered 1 hr before acetic acid challenge measured for 30 mins; assay type: functional; procedure, shortened: as §1
Rattus norvegicus [3] = experiment: Antiinflammatory activity against carrageenan-induced paw edema in Wistar rat at 100 mg/kg, po dose administered 1 hr before carrageenan challenge assessed after 3 hrs; assay type: functional
Procedure, shortened: (§2)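 Wistar rats (250–300 g, either sex), fasted overnight, dosed by oral gavage with the compound suspended in 0.5% methylcellulose. Controls received vehicle alone, with 8–10 animals per group. Dosing started at 100 mg/kg and was halved stepwise. Carrageenan (1%, 0.1 mL) was injected subplantar 1 h post-dose. Paw volume was measured by plethysmometer immediately and at 3 h, and % inhibition of swelling was calculated versus controls (Student's t-test).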

Mus musculus [4] = experiment: Sedative activity in Swiss mouse assessed as inhibition of spontaneous locomotor activity at 100 mg/kg, po dose measured for every 5 mins during 60 to 90 mins; assay type: organism-based; parameters: dose 100 mg/kg, route oral
Procedure, shortened: (§3)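 Fasted Swiss mice (25–35 g, either sex) were given compound orally in 0.5% methylcellulose or vehicle. Each mouse was placed alone in a photobeam-type activity cage, with counts recorded every 5 min for 90 min. Pulses from the final 30 min were scored, with testing run 9:00–13:00. Percent inhibition was calculated versus controls (Student's t-test).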

Mus musculus [5] = experiment: Antinociceptive activity in Swiss mouse assessed as inhibition of acetic acid-induced writhing response at 25 mg/kg, po dose administered 1 hr before acetic acid challenge measured for 30 mins; assay type: functional; procedure, shortened: as §1
Rattus norvegicus [6] = experiment: Antiinflammatory activity against carrageenan-induced paw edema in Wistar rat at 50 mg/kg, po dose administered 1 hr before carrageenan challenge assessed after 3 hrs; assay type: functional; procedure, shortened: as §2
Rattus norvegicus [7] = experiment: Antiinflammatory activity against carrageenan-induced paw edema in Wistar rat at 25 mg/kg, po dose administered 1 hr before carrageenan challenge assessed after 3 hrs; assay type: functional; procedure, shortened: as §2
Rattus norvegicus [8] = experiment: Antiinflammatory activity against carrageenan-induced paw edema in Wistar rat at 12.5 mg/kg, po dose administered 1 hr before carrageenan challenge assessed after 3 hrs; assay type: functional; procedure, shortened: as §2
Rattus norvegicus [9] = experiment: Antiinflammatory activity against carrageenan-induced paw edema in Wistar rat at 6.25 mg/kg, po dose administered 1 hr before carrageenan challenge assessed after 3 hrs; assay type: functional; procedure, shortened: as §2
Rattus norvegicus [10] = experiment: Antiinflammatory activity against carrageenan-induced paw edema in Wistar rat at 3.12 mg/kg, po dose administered 1 hr before carrageenan challenge assessed after 3 hrs; assay type: functional
Mus musculus [11] = experiment: Antinociceptive activity in Swiss mouse assessed as inhibition of acetic acid-induced writhing response at 12.5 mg/kg, po dose administered 1 hr before acetic acid challenge measured for 30 mins; assay type: functional; procedure, shortened: as §1
Mus musculus [12] = experiment: Sedative activity in Swiss mouse assessed as inhibition on spontaneous locomotor activity at 25 mg/kg, po measured for every 5 mins during 60 to 90 mins; assay type: functional, organism-based; parameters: dose 25 mg/kg, route oral; procedure, shortened: as §3
Mus musculus [13] = experiment: Sedative activity in Swiss mouse assessed as inhibition on spontaneous locomotor activity at 12.5 mg/kg, po dose measured for every 5 mins during 60 to 90 mins; assay type: ADME, organism-based; parameters: dose 12.5 mg/kg, route oral; procedure, shortened: as §3
Mus musculus [14] = experiment: Antinociceptive activity in Swiss mouse assessed as inhibition of acetic acid-induced writhing response at 200 mg/kg, po dose administered 1 hr before acetic acid challenge measured for 30 mins; assay type: functional
Rattus norvegicus [15] = experiment: Antiinflammatory activity against carrageenan-induced paw edema in Wistar rat at 200 mg/kg, po dose administered 1 hr before carrageenan challenge assessed after 3 hrs; assay type: functional
Rattus norvegicus [16] = experiment: Acute gastrolesivity in Wistar rat assessed as appearance of gastric lesions at 200 mg/kg, po after 5 hrs; assay type: toxicity, organism-based, Stomach; parameters: dose 200 mg/kg, route oral; conditions: in vivo
Procedure, shortened: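 Wistar rats (250–300 g, either sex), fasted overnight, given the compound orally at 200 mg kg-1 as a suspension in 0.5% methylcellulose by gavage (1 mL/100 g); 8 rats per compound. Stomachs were fixed in 2% formalin, opened along the greater curvature, and examined under a stereomicroscope by a blinded observer. The result is the number of rats with gastric damage over the number treated.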

Mus musculus [17] = experiment: Antinociceptive activity in Swiss mouse assessed as inhibition of acetic acid-induced writhing response at 6.25 mg/kg, po dose administered 1 hr before acetic acid challenge measured for 30 mins; assay type: functional; procedure, shortened: as §1
Mus musculus [18] = experiment: Antinociceptive activity in Swiss mouse assessed as inhibition of acetic acid-induced writhing response at 3.12 mg/kg, po dose administered 1 hr before acetic acid challenge measured for 30 mins; assay type: functional
Mus musculus [19] = experiment: Sedative activity in Swiss mouse assessed as inhibition on spontaneous locomotor activity at 6.25 mg/kg, po measured for every 5 mins during 60 to 90 mins; assay type: ADME, organism-based; parameters: dose 6.25 mg/kg, route oral; procedure, shortened: as §3

Row | Structure (SMILES) | inhibition in vivo at 100 mg/kg (Mus musculus [1]) [%] | inhibition in vivo at 50 mg/kg (Mus musculus [2]) [%] | inhibition in vivo at 100 mg/kg (Rattus norvegicus [3]) [%] | inhibition at 100 mg/kg (Mus musculus [4]) [%] | inhibition in vivo at 25 mg/kg (Mus musculus [5]) [%] | inhibition in vivo at 50 mg/kg (Rattus norvegicus [6]) [%] | other results
1 | CCNC(=O)c1c(N2CCN(C)CC2)c2cccnc2n2c(C(C)C)nnc12 | 79 | 24 | 0 | 80 | – | – | –
2 | CCN(CC)C(=O)c1c(OC2CCN(C)CC2)c2cccnc2n2c(C(C)C)nnc12 | 87 | 35 | 18 | 65 | – | – | –
3 | CCc1nnc2c(C(=O)N(CC)CC)c(NCCC(C)C)c3cccnc3n12 | 98 | 75 | 41 | 95 | 15 | 41 | inhibition in vivo at 25 mg/kg (Rattus norvegicus [7]): 43%; inhibition in vivo at 12.5 mg/kg (Rattus norvegicus [8]): 29%; inhibition in vivo at 6.25 mg/kg (Rattus norvegicus [9]): 0%
4 | CCN(CC)C(=O)c1c(N(C)CC)c2cccnc2n2c(C(C)C)nnc12 | 81 | 59 | 71 | 53 | 17 | 67 | inhibition in vivo at 25 mg/kg (Rattus norvegicus [7]): 65%; inhibition in vivo at 12.5 mg/kg (Rattus norvegicus [8]): 51%; inhibition in vivo at 6.25 mg/kg (Rattus norvegicus [9]): 42%; inhibition in vivo at 3.12 mg/kg (Rattus norvegicus [10]): 0%
5 | CCN(CC)C(=O)c1c(N2CCN(C)CC2)c2ccccc2n2cnnc12 | 55 | 58 | 0 | 0 | 28 | – | –
6 | CCN(CC)C(=O)c1c(N2CCN(C)CC2)c2cccnc2n2cnnc12 | 14 | – | 0 | – | – | – | –
7 | CCN(CC)C(=O)c1c(NC(C)C)c2cccnc2n2c(C(C)C)nnc12 | 83 | 54 | 81 | 98 | 33 | 75 | inhibition in vivo at 12.5 mg/kg (Mus musculus [11]): 0%; inhibition in vivo at 25 mg/kg (Rattus norvegicus [7]): 75%; inhibition in vivo at 12.5 mg/kg (Rattus norvegicus [8]): 68%; inhibition in vivo at 6.25 mg/kg (Rattus norvegicus [9]): 15%; inhibition at 25 mg/kg (Mus musculus [12]): 26%; inhibition at 12.5 mg/kg (Mus musculus [13]): 0%
8 | CCN(CC)C(=O)c1c(N2CCN(C)CC2)c2cccnc2n2c(-c3ccccc3)nnc12 | 100 | 62 | 0 | 72 | 15 | – | –
9 | CCNc1c(C(=O)N(CC)CC)c2nnc(C(C)C)n2c2ccccc12 | 91 | 43 | 42 | 39 | 12 | 43 | inhibition in vivo at 25 mg/kg (Rattus norvegicus [7]): 24%; inhibition in vivo at 12.5 mg/kg (Rattus norvegicus [8]): 6%
10 | CCNc1c(C(=O)N(CC)CC)c2nnc(C(C)C)n2c2ncccc12 | 100 | 20 | 63 | 13 | – | 63 | inhibition in vivo at 200 mg/kg (Mus musculus [14]): 100%; inhibition in vivo at 200 mg/kg (Rattus norvegicus [15]): 65%; inhibition in vivo at 25 mg/kg (Rattus norvegicus [7]): 61%; inhibition in vivo at 12.5 mg/kg (Rattus norvegicus [8]): 35%; inhibition in vivo at 6.25 mg/kg (Rattus norvegicus [9]): 33%; inhibition in vivo at 3.12 mg/kg (Rattus norvegicus [10]): 9%; Activity (Rattus norvegicus [16]): Non-toxic
11 | CCN(CC)C(=O)c1c(OCC(C)C)c2cccnc2n2c(C(C)C)nnc12 | 26 | – | 0 | – | – | – | –
12 | CCN(CC)C(=O)c1c(N2CCN(C)CC2)c2ccccc2n2c(C(C)C)nnc12 | 100 | 100 | 34 | 54 | 77 | 0 | inhibition in vivo at 12.5 mg/kg (Mus musculus [11]): 14%; inhibition at 25 mg/kg (Mus musculus [12]): 21%
13 | CCOc1c(C(=O)N(CC)CC)c2nnc(C(C)C)n2c2ncccc12 | 22 | – | 10 | – | – | – | –
14 | CC(C)c1nnc2c(C(=O)N3CCCC3)c(N3CCN(C)CC3)c3cccnc3n12 | 100 | – | 0 | – | – | – | –
15 | CCC(CC)Nc1c(C(=O)N(CC)CC)c2nnc(C(C)C)n2c2ncccc12 | 91 | 75 | 50 | 97 | 58 | 47 | inhibition in vivo at 12.5 mg/kg (Mus musculus [11]): 49%; inhibition in vivo at 6.25 mg/kg (Mus musculus [17]): 36%; inhibition in vivo at 3.12 mg/kg (Mus musculus [18]): 18%; inhibition in vivo at 25 mg/kg (Rattus norvegicus [7]): 47%; inhibition in vivo at 12.5 mg/kg (Rattus norvegicus [8]): 45%; inhibition in vivo at 6.25 mg/kg (Rattus norvegicus [9]): 11%; inhibition at 25 mg/kg (Mus musculus [12]): 70%; inhibition at 12.5 mg/kg (Mus musculus [13]): 92%; inhibition at 6.25 mg/kg (Mus musculus [19]): 81%
16 | CCN(CC)C(=O)c1c(NN2CCN(C)CC2)c2cccnc2n2c(C(C)C)nnc12 | 17 | – | 0 | – | – | – | –
17 | CC(C)CNc1c(C(=O)N2CCCC2)c2nnc(C(C)C)n2c2ncccc12 | 60 | 64 | 0 | 5 | 29 | – | –
18 | CCN(CC)C(=O)c1c(NCC(OC)OC)c2cccnc2n2c(C(C)C)nnc12 | 47 | 8 | 0 | 0 | – | – | –
19 | CCN(CC)C(=O)c1c(NCC(C)C)c2cccnc2n2c(C(C)C)nnc12 | 100 | 33 | 70 | 15 | – | 66 | inhibition in vivo at 200 mg/kg (Mus musculus [14]): 100%; inhibition in vivo at 200 mg/kg (Rattus norvegicus [15]): 74%; inhibition in vivo at 25 mg/kg (Rattus norvegicus [7]): 61%; inhibition in vivo at 12.5 mg/kg (Rattus norvegicus [8]): 50%; inhibition in vivo at 6.25 mg/kg (Rattus norvegicus [9]): 27%; inhibition in vivo at 3.12 mg/kg (Rattus norvegicus [10]): 18%; Activity (Rattus norvegicus [16]): Non-toxic
20 | CCOC(=O)N1CCN(c2c(C(=O)N(CC)CC)c3nnc(C(C)C)n3c3ncccc23)CC1 | 100 | 75 | 0 | 83 | 53 | – | inhibition in vivo at 12.5 mg/kg (Mus musculus [11]): 29%; inhibition at 25 mg/kg (Mus musculus [12]): 96%
21 | CCN(CC)C(=O)c1c(OC(C)C)c2cccnc2n2c(C(C)C)nnc12 | 11 | – | 24 | – | – | 0 | –
22 | CCN(CC)C(=O)c1c(NCC(C)C)c2ccccc2n2c(C(C)C)nnc12 | 88 | 29 | 0 | 14 | – | – | –
23 | CCCCOc1c(C(=O)N(CC)CC)c2nnc(C(C)C)n2c2ncccc12 | 40 | 14 | 3 | 76 | – | – | –
24 | CCN(CC)C(=O)c1c(OC2CCN(C)CC2)c2cccnc2n2cnnc12 | 45 | 20 | 0 | 55 | – | – | –
